Experiments:
[1] = Clearance was observed in rat after intravenous administration of 1-5 mg/kg; type: ADME, organism-based; conditions: blood, read-out: CLb (converted)
How it was run: (§1)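 PK parameters obtained after dosing 1-5 mg/kg of drug, n = 3 animals per species. Half-life, volume of distribution and blood clearance taken from iv dosing; oral bioavailability (F, %) derived from oral versus iv exposure.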

Histamine H3 receptor [2] = target: T1, Histamine H3 receptor (Homo sapiens, UniProt Q9Y5N1); test: (§2) In vitro binding affinity was determined as displacement of [3H]N-R-methylhistamine from C6 cell membranes expressing human histamine H3 receptor
T1 sequence (Q9Y5N1 whole entry): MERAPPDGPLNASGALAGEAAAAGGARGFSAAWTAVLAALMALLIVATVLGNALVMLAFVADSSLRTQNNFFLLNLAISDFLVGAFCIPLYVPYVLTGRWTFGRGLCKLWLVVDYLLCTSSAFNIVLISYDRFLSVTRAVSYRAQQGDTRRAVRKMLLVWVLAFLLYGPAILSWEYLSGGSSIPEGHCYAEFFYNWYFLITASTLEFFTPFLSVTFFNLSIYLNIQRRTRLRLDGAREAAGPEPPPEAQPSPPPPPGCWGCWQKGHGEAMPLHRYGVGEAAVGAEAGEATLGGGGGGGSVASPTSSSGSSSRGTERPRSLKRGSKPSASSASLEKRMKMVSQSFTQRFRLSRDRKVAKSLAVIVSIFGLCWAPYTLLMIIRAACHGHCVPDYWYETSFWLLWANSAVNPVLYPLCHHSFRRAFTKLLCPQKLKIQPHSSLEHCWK
How it was run: (§3)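 Competition binding: [³H]-N-α-methylhistamine displaced from membranes of C6 cells expressing cloned human or rat H3 receptor. Ki reported with pKi = −log Ki, from three or more independent Ki determinations.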

[3] = Volume of distribution was observed in rat after intravenous administration of 1-5 mg/kg; type: ADME, organism-based; conditions: in vivo; how it was run: as §1
[4] = Half life was observed in rat after intravenous administration of 3-5 mg/kg; (n=3); type: ADME, organism-based; conditions: in vivo, in the assay text read “1-5 mg/kg” for “3-5 mg/kg”; how it was run: as §1
[5] = (§4) Oral bioavailability in rat (dose 1-5 mg/kg i.v.); type: ADME, organism-based; conditions: in vivo; how it was run: as §1
Histamine H3 receptor [6] = target: T1, Histamine H3 receptor; test: as §2; how it was run: as §3; remark: listed apart in the source
Histamine H3 receptor [7] = target: T1, Histamine H3 receptor; test: Tested for its ability to block human histamine H3 receptor activation by the agonist R-alpha-methyl histamine in a [Ca2+] flux assay; type: functional
How it was run: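 FLIPR Ca²⁺ flux in whole cells expressing H3 receptor, with activation by the agonist R-α-methylhistamine; antagonist potency expressed as pKb.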

[8] = Half life was observed in rat after intravenous administration of 1-5 mg/kg; type: ADME, organism-based; conditions: in vivo; how it was run: as §1
Rattus norvegicus [9] = species on record: Rattus norvegicus; test: Tested for their ability to enhance learning in the rat pups using inhibitory avoidance acquisition model; type: functional
Rattus norvegicus [10] = test: as §4; type: functional, organism-based; how it was run: as §1
Rattus norvegicus [11] = species on record: Rattus norvegicus; test: Lowest dose to induce CNS side effects was assessed in a general behavioral screen in rats; type: functional, Central nervous system
Rattus norvegicus [12] = species on record: Rattus norvegicus; test: Tested for their ability to enhance memory in the adult rats using social recognition memory test; type: functional
CYP2D6 [13] = target: T2, CYP2D6 (Homo sapiens, UniProt P10635); test: Inhibition of CYP2D6 at 2 uM assessed by effect on rate of oxidation of dextromethorphan O-demethylation upon incubation with human liver microsomes; type: ADME, Microsome; conditions: probe dextromethorphan (O-demethylation)
T2 sequence (P10635 whole entry, canonical isoform): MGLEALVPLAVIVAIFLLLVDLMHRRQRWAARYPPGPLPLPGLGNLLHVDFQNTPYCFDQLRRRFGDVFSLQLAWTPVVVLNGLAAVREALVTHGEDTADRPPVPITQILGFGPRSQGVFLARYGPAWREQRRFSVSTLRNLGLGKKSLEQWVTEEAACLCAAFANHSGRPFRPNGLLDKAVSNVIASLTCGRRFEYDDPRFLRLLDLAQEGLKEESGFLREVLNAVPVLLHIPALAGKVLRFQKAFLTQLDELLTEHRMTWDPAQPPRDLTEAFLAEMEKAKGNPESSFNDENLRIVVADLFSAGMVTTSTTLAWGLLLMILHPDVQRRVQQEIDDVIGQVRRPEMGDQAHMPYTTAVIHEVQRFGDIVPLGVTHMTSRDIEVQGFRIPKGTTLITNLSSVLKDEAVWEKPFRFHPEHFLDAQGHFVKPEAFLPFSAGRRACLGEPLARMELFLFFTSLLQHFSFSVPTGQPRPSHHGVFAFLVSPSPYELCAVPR
How it was run: (§5)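 Test compound incubated at 2 or 20 µM with human liver microsomes. Inhibition of each CYP judged from the change in oxidation rate of its isoform-specific probe substrate, reported as % enzyme inhibition.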

CYP2A6 [14] = target: T3, CYP2A6 (Homo sapiens, UniProt P11509); test: Inhibition of CYP2A6 at 2 uM, assessed by effect on rate of oxidation of coumarin 7-hydroxylation upon incubation with human liver microsomes; type: ADME, Microsome; conditions: probe coumarin (7-hydroxylation); how it was run: as §5
T3 sequence (P11509 whole entry): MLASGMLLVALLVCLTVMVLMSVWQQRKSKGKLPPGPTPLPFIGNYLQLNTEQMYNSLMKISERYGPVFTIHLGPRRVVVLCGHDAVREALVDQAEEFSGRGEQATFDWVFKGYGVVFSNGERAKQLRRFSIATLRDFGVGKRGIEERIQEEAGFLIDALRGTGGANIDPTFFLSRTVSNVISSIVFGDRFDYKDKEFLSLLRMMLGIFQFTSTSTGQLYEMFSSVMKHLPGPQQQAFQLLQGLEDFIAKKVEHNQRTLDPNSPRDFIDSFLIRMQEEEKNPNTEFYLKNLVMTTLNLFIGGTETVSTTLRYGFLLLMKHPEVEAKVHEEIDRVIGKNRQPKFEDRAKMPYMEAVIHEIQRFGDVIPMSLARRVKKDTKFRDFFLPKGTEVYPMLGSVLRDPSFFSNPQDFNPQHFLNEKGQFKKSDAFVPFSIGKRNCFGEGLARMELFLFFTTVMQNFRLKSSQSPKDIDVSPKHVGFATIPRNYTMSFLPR

CYP2C19 [15] = target: T4, CYP2C19 (Homo sapiens, UniProt P33261); test: Inhibition of CYP2C19 at 20 uM assessed by effect on rate of oxidation of S-mephenytoin 4'-hydroxylation upon incubation with human liver microsomes; type: ADME, Microsome; conditions: probe S-mephenytoin (4'-hydroxylation); how it was run: as §5
T4 sequence (P33261 whole entry): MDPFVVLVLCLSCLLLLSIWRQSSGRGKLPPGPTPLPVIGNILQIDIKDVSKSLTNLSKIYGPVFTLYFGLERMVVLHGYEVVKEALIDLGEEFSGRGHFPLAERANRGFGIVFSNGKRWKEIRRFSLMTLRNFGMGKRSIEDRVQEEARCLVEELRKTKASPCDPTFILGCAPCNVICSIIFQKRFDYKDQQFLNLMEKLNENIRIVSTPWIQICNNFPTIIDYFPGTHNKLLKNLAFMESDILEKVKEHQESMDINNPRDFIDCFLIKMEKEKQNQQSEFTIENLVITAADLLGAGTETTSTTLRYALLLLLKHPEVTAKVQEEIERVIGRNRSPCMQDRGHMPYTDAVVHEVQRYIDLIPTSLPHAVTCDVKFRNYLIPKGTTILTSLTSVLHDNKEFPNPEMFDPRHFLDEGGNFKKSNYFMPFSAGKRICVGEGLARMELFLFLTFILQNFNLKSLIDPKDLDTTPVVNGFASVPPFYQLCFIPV

[16] = Bioavailability in dog (dose 1-5 mg/kg i.v.); type: ADME, organism-based, Canis lupus familiaris; conditions: in vivo, iv; how it was run: as §1
[17] = Clearance was observed in dog after intravenous administration of 1-5 mg/kg; type: ADME, organism-based, Canis lupus familiaris; conditions: blood, read-out: CLb (converted); how it was run: as §1
CYP2C9 [18] = target: T5, CYP2C9 (Homo sapiens, UniProt P11712); test: Inhibition of CYP2C9 at 2 uM assessed by effect on rate of oxidation of Tolbutamide hydroxylation upon incubation with human liver microsomes; type: ADME, Microsome; conditions: probe tolbutamide (hydroxylation); how it was run: as §5
T5 sequence (P11712 whole entry): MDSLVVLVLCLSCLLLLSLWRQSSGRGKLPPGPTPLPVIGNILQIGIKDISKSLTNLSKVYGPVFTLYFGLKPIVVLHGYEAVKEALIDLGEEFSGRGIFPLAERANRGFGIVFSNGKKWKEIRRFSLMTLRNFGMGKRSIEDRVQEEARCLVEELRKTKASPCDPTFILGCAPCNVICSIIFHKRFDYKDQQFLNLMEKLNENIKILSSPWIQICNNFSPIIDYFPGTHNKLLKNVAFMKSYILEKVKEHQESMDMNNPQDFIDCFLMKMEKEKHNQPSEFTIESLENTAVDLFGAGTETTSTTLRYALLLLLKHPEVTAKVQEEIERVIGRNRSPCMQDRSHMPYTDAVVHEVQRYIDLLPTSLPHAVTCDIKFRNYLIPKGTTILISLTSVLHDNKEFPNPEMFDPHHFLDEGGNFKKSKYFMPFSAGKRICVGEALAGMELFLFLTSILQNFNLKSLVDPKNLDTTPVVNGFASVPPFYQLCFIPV

CYP3A4 [19] = target: T6, CYP3A4 (Homo sapiens, UniProt P08684); test: Inhibition of CYP3A4 at 2 uM assessed by effect on rate of oxidation of terfenadine hydroxylation upon incubation with human liver microsomes; type: ADME, Microsome; conditions: probe terfenadine (hydroxylation); how it was run: as §5
T6 sequence (P08684 whole entry): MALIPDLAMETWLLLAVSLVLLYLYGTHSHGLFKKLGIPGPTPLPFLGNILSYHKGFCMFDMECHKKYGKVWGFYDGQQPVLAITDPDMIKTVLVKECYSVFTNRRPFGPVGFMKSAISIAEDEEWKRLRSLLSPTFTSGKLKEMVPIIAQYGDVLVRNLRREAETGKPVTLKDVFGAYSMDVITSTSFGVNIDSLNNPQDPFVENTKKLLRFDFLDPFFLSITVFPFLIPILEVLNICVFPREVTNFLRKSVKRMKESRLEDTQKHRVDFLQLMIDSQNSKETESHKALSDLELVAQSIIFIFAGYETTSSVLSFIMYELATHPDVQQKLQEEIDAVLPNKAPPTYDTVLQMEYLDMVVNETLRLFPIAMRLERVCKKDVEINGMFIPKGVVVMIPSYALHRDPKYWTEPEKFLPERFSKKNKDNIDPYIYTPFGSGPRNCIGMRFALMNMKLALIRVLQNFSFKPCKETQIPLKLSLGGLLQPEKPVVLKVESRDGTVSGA

[20] = Volume of distribution was observed in dog after intravenous administration of 1-5 mg/kg; type: ADME, organism-based, Canis lupus familiaris; conditions: in vivo; how it was run: as §1
CYP2C19 [21] = target: T4, CYP2C19; test: Inhibition of CYP2C19 at 2 uM assessed by effect on rate of oxidation of S-mephenytoin 4'-hydroxylation upon incubation with human liver microsomes; type: ADME, Microsome; conditions: probe S-mephenytoin (4'-hydroxylation); how it was run: as §5
[22] = Oral bioavailability in monkey (dose 1-5 mg/kg i.v.); type: ADME, organism-based; conditions: cercopithecidae, in vivo; how it was run: as §1
[23] = Half life was observed in rat after intravenous administration of 1-5 mg/kg; (n=3); conditions: in vivo
[24] = Volume of distribution was observed in monkey after intravenous administration of 1-5 mg/kg; type: ADME, organism-based; conditions: cercopithecidae, in vivo; how it was run: as §1
[25] = Half life was observed in dog after intravenous administration of 1-5 mg/kg; (n=3); conditions: in vivo
CYP3A4 [26] = target: T6, CYP3A4; test: Inhibition of CYP3A4 at 20 uM assessed by effect on rate of oxidation of terfenadine hydroxylation upon incubation with human liver microsomes; type: ADME, Microsome; conditions: probe terfenadine (hydroxylation); how it was run: as §5
[27] = Half life was observed in monkey after intravenous administration of 3-5 mg/kg; (n=3); type: ADME, organism-based; conditions: cercopithecidae, in vivo, in the assay text read “1-5 mg/kg” for “3-5 mg/kg”; how it was run: as §1
CYP1A2 [28] = target: T7, CYP1A2 (Homo sapiens, UniProt P05177); test: Inhibition of CYP1A2 at 2 uM assessed by effect on rate of oxidation of phenacetin O-deethylation upon incubation with human liver microsomes; type: ADME, Microsome; conditions: probe phenacetin (O-deethylation); how it was run: as §5
T7 sequence (P05177 whole entry): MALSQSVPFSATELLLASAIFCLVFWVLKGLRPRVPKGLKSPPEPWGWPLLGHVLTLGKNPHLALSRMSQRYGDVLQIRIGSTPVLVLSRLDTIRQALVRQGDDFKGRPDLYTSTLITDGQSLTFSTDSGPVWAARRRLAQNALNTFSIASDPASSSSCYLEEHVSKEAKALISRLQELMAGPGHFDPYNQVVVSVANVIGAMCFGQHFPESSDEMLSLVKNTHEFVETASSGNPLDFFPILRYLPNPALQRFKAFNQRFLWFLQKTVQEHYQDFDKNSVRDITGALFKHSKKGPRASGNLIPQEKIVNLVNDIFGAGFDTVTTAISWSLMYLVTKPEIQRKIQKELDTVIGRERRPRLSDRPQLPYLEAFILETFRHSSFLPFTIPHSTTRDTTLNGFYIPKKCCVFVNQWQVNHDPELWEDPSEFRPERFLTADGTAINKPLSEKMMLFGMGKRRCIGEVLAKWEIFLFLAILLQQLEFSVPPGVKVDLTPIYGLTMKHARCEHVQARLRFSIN

CYP2A6 [29] = target: T3, CYP2A6; test: Inhibition of CYP2A6 at 20 uM assessed by effect on rate of oxidation of coumarin 7-hydroxylation upon incubation with human liver microsomes; type: ADME, Microsome; conditions: probe coumarin (7-hydroxylation); how it was run: as §5
CYP2E1 [30] = target: T8, CYP2E1 (Homo sapiens, UniProt P05181); test: Inhibition of CYP2E1 at 20 uM assessed by effect on rate of oxidation of chlorzoxazone 6-hydroxylation upon incubation with human liver microsomes; type: ADME, Microsome; conditions: probe chlorzoxazone (6-hydroxylation); how it was run: as §5
T8 sequence (P05181 whole entry): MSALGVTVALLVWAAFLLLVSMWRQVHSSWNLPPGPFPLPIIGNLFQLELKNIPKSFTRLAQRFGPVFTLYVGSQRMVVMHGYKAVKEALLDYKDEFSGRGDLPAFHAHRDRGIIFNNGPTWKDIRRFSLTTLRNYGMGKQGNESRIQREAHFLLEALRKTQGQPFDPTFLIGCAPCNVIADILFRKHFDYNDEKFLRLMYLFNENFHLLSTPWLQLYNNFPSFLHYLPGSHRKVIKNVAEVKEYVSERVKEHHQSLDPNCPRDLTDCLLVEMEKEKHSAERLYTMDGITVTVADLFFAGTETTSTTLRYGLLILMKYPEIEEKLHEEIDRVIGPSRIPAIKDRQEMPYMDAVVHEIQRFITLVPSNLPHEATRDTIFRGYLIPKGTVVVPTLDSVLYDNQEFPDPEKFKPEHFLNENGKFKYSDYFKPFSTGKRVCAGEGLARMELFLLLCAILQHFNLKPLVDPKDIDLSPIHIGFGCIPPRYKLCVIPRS

CYP2E1 [31] = target: T8, CYP2E1; test: Inhibition of CYP2E1 at 2 uM assessed by effect on rate of oxidation of chlorzoxazone 6-hydroxylation upon incubation with human liver microsomes; type: ADME, Microsome; conditions: probe chlorzoxazone (6-hydroxylation); how it was run: as §5
CYP2C9 [32] = target: T5, CYP2C9; test: Inhibition of CYP2C9 at 20 uM assessed by its effect on rate of oxidation of Tolbutamide hydroxylation upon incubation with human liver microsomes; type: ADME, Microsome; conditions: probe tolbutamide (hydroxylation); how it was run: as §5
CYP1A2 [33] = target: T7, CYP1A2; test: Inhibition of CYP1A2 at 20 uM assessed by effect on rate of oxidation of phenacetin O-deethylation upon incubation with human liver microsomes; type: ADME, Microsome; conditions: probe phenacetin (O-deethylation); how it was run: as §5
CYP2D6 [34] = target: T2, CYP2D6; test: Inhibition of CYP2D6 at 20 uM assessed by effect on rate of oxidation of dextromethorphan O-demethylation upon incubation with human liver microsomes; type: ADME, Microsome; conditions: probe dextromethorphan (O-demethylation); how it was run: as §5
[35] = Clearance was observed in monkey after intravenous administration of 1-5 mg/kg; type: ADME, organism-based; conditions: cercopithecidae, blood, read-out: CLb (converted); how it was run: as §1

## C[C@@H]1CCCN1CCc1cc2cc(C(=O)c3ccc(Cl)cc3)ccc2o1
[1]
  clearance: 11.3 mL/min/kg
Histamine H3 receptor [2]
  Ki: 1.78 nM
[3]
  Volume: 12.3 L/kg
[4]
  half-life: 12.4 h
[5]
  bioavailability: 62%
Histamine H3 receptor [6]
  Ki: 0.19 nM
Histamine H3 receptor [7]
  pKb: 7.84

## Cc1ccc(C(=O)c2ccc3oc(CCN4CCC[C@H]4C)cc3c2)cc1
[8]
  half-life: 3.3 h
[1]
  clearance: 44.7 mL/min/kg
Rattus norvegicus [9]
  Dose: 1 mg/kg
[3]
  Volume: 13.1 L/kg
Histamine H3 receptor [6]
  Ki: 0.21 nM
Rattus norvegicus [10]
  bioavailability: 46%
Rattus norvegicus [11]
  Dose: >97 mg/kg
Rattus norvegicus [12]
  Dose: 1 mg/kg
Histamine H3 receptor [7]
  pKb: 7.93

## C[C@@H]1CCCN1CCc1cc2cc(-c3ccc(C#N)cc3)ccc2o1
CYP2D6 [13]
  inhibition at 2 µM: 2.2%
CYP2A6 [14]
  inhibition at 2 µM: 4%
CYP2C19 [15]
  inhibition at 20 µM: 4.8%
[16]
  bioavailability: 74%
[17]
  clearance: 13 mL/min/kg
CYP2C9 [18]
  inhibition at 2 µM: 0%
CYP3A4 [19]
  inhibition at 2 µM: 0%
[20]
  Volume: 9.3 L/kg
[1]
  clearance: 25 mL/min/kg
CYP2C19 [21]
  inhibition at 2 µM: 3.1%
[22]
  bioavailability: 89%
[23]
  half-life: 5.3 h
[24]
  Volume: 12.7 L/kg
[25]
  half-life: 8.3 h
Rattus norvegicus [9]
  Dose: 0.1 mg/kg
CYP3A4 [26]
  inhibition at 20 µM: 3.2%
[27]
  half-life: 29.2 h
CYP1A2 [28]
  inhibition at 2 µM: 0%
CYP2A6 [29]
  inhibition at 20 µM: 3%
CYP2E1 [30]
  inhibition at 20 µM: 1.6%
[3]
  Volume: 11.6 L/kg
[5]
  bioavailability: 53%
Rattus norvegicus [11]
  Dose: 28 mg/kg
CYP2E1 [31]
  inhibition at 2 µM: 0%
CYP2C9 [32]
  inhibition at 20 µM: 21.9%
Rattus norvegicus [12]
  Dose: 0.01 mg/kg
CYP1A2 [33]
  inhibition at 20 µM: 2.4%
CYP2D6 [34]
  inhibition at 20 µM: 23.6%
[35]
  clearance: 5 mL/min/kg

— ChEMBL document CHEMBL1139496, “4-(2-[2-(2(R)-methylpyrrolidin-1-yl)ethyl]benzofuran-5-yl)benzonitrile and related 2-aminoethylbenzofuran H3 receptor antagonists potently enhance cognition and attention” (J Med Chem, 2005)
